The record followed here is ChEMBL document CHEMBL1126560, “Endothelin-1 analogues substituted at both position 18 and 19: highly potent endothelin antagonists with no selectivity for either receptor subtype ETA or ETB” (J Med Chem, 1993).

SMILES strings stand for the structures.

Broadly, the IC50 is the midpoint of a concentration-inhibition curve. Lower therefore signals greater potency in that assay.

The species named for assay [1] is Mus musculus. Briefly: Compound induced increase in cystolic free ca+2 concentration in murine peritoneal macrophages was measured. It counts as functional. In short, it runs like this: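 Murine peritoneal macrophages from male ICR mice given ip 10% protease peptone 3 days before, adhered 1.5 h at 37 °C, fura-2 AM loaded (4 μM, 24 °C, 1.5 h). Fura-2 fluorescence ratio (340/380 nm excitation, 505 nm emission) at 37 °C. Compound at 100 nM; rise expressed as % of 100 nM ET-1 response.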

The target of assay [2] is T1, Endothelin-1 receptor (Sus scrofa, UniProt Q29010).
T1 sequence (Q29010 whole entry): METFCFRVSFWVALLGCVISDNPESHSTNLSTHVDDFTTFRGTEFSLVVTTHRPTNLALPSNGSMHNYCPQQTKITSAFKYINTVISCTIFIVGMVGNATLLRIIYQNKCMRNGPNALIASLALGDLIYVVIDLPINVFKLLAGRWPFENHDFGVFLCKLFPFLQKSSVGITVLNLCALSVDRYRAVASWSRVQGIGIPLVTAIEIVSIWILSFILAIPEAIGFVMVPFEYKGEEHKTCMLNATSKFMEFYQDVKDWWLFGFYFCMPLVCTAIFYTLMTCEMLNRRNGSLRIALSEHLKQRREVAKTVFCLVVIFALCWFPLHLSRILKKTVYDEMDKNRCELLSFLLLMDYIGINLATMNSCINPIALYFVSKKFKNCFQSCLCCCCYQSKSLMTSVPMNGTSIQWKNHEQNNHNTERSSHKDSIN
Briefly: ETA receptor antagonist activity was measured by inhibition of ET-1 induced vasoconstriction in isolated porcine coronary artery. It counts as functional, tissue-based. Particulars: read-out: pA2 (converted). The method, boiled down:
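Porcine right coronary artery, endothelium-denuded 2 × 5-mm helical strips in Krebs-Henseleit, 95% O2-5% CO2, 37 °C, isometric tension. Compound added 15 min before cumulative ET-1. Tension normalized to 60 mM KCl. pA2 by van Rossum's method; n in parentheses.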

The target of assay [3] is T1, Endothelin-1 receptor. Kind of assay: Tested for the competitive binding versus [125I]- ET-1 determined in porcine cardiac ventricular membrane for Endothelin A receptor. In short, it runs like this:
(§1)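 Membranes (porcine cardiac ventricle at 12 μg/mL for ETA; bovine cerebrum at 150 μg/mL for ETB) in pH 7.2 Tris/EGTA/Mg acetate/0.1% BSA buffer with protease inhibitors. Incubated with 100 pM [125I]ET-1 and varied compound for 1 h at 25 °C, then filtered and counted by gamma counter. IC50 given as mean ± SEM of ≥3 determinations.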

Assay [4] has as its target T2, Endothelin receptor type B (Bos taurus, UniProt P28088).
T2 sequence (P28088 whole entry): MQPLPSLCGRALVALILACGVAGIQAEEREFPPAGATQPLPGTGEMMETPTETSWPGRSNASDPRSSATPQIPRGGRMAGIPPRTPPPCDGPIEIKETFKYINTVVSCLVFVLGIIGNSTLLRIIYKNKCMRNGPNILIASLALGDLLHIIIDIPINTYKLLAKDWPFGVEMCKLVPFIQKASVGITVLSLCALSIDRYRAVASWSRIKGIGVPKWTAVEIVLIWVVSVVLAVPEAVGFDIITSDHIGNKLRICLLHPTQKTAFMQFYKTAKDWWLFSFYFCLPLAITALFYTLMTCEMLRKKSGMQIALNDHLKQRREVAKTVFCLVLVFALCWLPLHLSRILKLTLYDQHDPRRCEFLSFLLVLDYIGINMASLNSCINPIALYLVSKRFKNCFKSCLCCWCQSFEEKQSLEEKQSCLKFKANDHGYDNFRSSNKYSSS
Kind of assay: Tested for the competitive binding versus [125I]- ET-1 determined in bovine cerebrum membrane for Endothelin B receptor. It counts as cell membranes. The method, boiled down:
as §1

As for `CC[C@H](C)[C@H](NC(=O)[C@H](CC(C)C)NC(=O)[C@@H](NC(=O)[C@H](CC(C)C)NC(=O)[C@H](Cc1c[nH]cn1)NC(=O)[C@@H]1CSSC[C@H](N)C(=O)N[C@@H](CO)C(=O)N[C@H]2CSSC[C@H](NC(=O)[C@H](CCC(=O)O)NC(=O)[C@H](CCCCN)NC(=O)[C@H](CC(=O)O)NC(=O)[C@H](CCSC)NC(=O)[C@H](CC(C)C)NC(=O)[C@H](CO)NC(=O)[C@H](CO)NC2=O)C(=O)N[C@@H](C(C)C)C(=O)N[C@@H](Cc2ccc(O)cc2)C(=O)N[C@@H](Cc2ccccc2)C(=O)N1)[C@@H](C)O)C(=O)N[C@@H](Cc1c[nH]c2ccccc12)C(=O)O` [listing 1 of 2 here], in assay [1], the “[Ca2+] increase” value worked out at 28.
On to `CC[C@H](C)[C@H](NC(=O)[C@H](CC(C)C)NC(=O)[C@H](CC(C)C)NC(=O)[C@H](Cc1cnc[nH]1)NC(=O)[C@@H]1CSSC[C@H](N)C(=O)N[C@@H](CO)C(=O)N[C@H]2CSSC[C@H](NC(=O)[C@H](CCC(=O)O)NC(=O)[C@H](CCCCN)NC(=O)[C@H](CC(=O)O)NC(=O)[C@H](CCSC)NC(=O)[C@H](CC(C)C)NC(=O)[C@H](CO)NC(=O)[C@H](CO)NC2=O)C(=O)N[C@@H](C(C)C)C(=O)N[C@@H](Cc2ccc(O)cc2)C(=O)N[C@@H](Cc2ccccc2)C(=O)N1)C(=O)N[C@H](C(=O)N[C@@H](Cc1c[nH]c2ccccc12)C(=O)O)[C@@H](C)CC`, for which the Kb in assay [2] is 5010 nM. Further, the half-inhibitory concentration (IC50) was 8.6 nM in assay [3] and 0.45 nM in assay [4].
As to `CC[C@H](C)[C@H](NC(=O)[C@H](CC(=O)O)NC(=O)[C@H](CC(C)C)NC(=O)[C@H](Cc1c[nH]cn1)NC(=O)[C@@H]1CSSC[C@H](N)C(=O)N[C@@H](CO)C(=O)N[C@H]2CSSC[C@H](NC(=O)[C@H](CCC(=O)O)NC(=O)[C@H](CCCCN)NC(=O)[C@H](CC(=O)O)NC(=O)[C@H](CCSC)NC(=O)[C@H](CC(C)C)NC(=O)[C@H](CO)NC(=O)[C@H](CO)NC2=O)C(=O)N[C@@H](C(C)C)C(=O)N[C@@H](Cc2ccc(O)cc2)C(=O)N[C@@H](Cc2ccccc2)C(=O)N1)C(=O)N[C@H](C(=O)N[C@@H](Cc1c[nH]c2ccccc12)C(=O)O)[C@@H](C)CC` [ENDOTHELIN], in assay [1], the “[Ca2+] increase” value was determined as 100. For the same compound, the IC50 in assay [3] stood at 0.15 nM; in assay [4], 0.12 nM.
With `CC[C@H](C)[C@H](NC(=O)[C@H](CC(C)C)NC(=O)[C@@H](NC(=O)[C@H](CC(C)C)NC(=O)[C@H](Cc1c[nH]cn1)NC(=O)[C@@H]1CSSC[C@H](N)C(=O)N[C@@H](CO)C(=O)N[C@H]2CSSC[C@H](NC(=O)[C@H](CCC(=O)O)NC(=O)[C@H](CCCCN)NC(=O)[C@H](CC(=O)O)NC(=O)[C@H](CCSC)NC(=O)[C@H](CC(C)C)NC(=O)[C@H](CO)NC(=O)[C@H](CO)NC2=O)C(=O)N[C@@H](C(C)C)C(=O)N[C@@H](Cc2ccc(O)cc2)C(=O)N[C@@H](Cc2ccccc2)C(=O)N1)[C@@H](C)O)C(=O)N[C@@H](Cc1c[nH]c2ccccc12)C(=O)O` [listing 2 of 2 here], the Kb in assay [2] is 20 nM. Moreover, the IC50 in assay [3] worked out at 0.42 nM; in assay [4], 0.17 nM.
Take `CC[C@H](C)[C@H](NC(=O)[C@H](CC(=O)O)NC(=O)[C@H](CC(C)C)NC(=O)[C@H](Cc1c[nH]cn1)NC(=O)[C@@H]1CSSC[C@H](NC(=O)[C@H](CCC(=O)O)NC(=O)[C@H](CCCCN)NC(=O)[C@H](CC(=O)O)NC(=O)[C@H](CCSC)NC(=O)[C@H](CC(C)C)NC(=O)[C@H](CO)NC(=O)[C@H](CO)NC(=O)[C@@H]2CSSC[C@H](N)C(=O)N[C@@H](CO)C(=O)N2)C(=O)N[C@@H](C(C)C)C(=O)N[C@@H](Cc2ccc(O)cc2)C(=O)N[C@@H](Cc2ccccc2)C(=O)N1)C(=O)N[C@H](C(=O)N[C@@H](Cc1c[nH]c2ccccc12)C(=O)O)[C@@H](C)CC`: the “[Ca2+] increase” value in assay [1] is given as 100.
As to `CC[C@H](C)[C@H](NC(=O)[C@H](CC1CCCCC1)NC(=O)[C@@H](NC(=O)[C@H](CC(C)C)NC(=O)[C@H](Cc1c[nH]cn1)NC(=O)[C@@H]1CSSC[C@H](N)C(=O)N[C@@H](CO)C(=O)N[C@H]2CSSC[C@H](NC(=O)[C@H](CCC(=O)O)NC(=O)[C@H](CCCCN)NC(=O)[C@H](CC(=O)O)NC(=O)[C@H](CCSC)NC(=O)[C@H](CC(C)C)NC(=O)[C@H](CO)NC(=O)[C@H](CO)NC2=O)C(=O)N[C@@H](C(C)C)C(=O)N[C@@H](Cc2ccc(O)cc2)C(=O)N[C@@H](Cc2ccccc2)C(=O)N1)[C@@H](C)O)C(=O)N[C@@H](Cc1c[nH]c2ccccc12)C(=O)O` [listing 1 of 2 here], the Kb in assay [2] was 20 nM. The IC50 in assay [3] is 0.61 nM; in assay [4] it was 0.42 nM.
Take `CC[C@H](C)[C@H](NC(=O)[C@H](CC(=O)O)NC(=O)[C@H](CC(C)C)NC(=O)[C@H](Cc1cnc[nH]1)NC(=O)[C@@H]1CSSC[C@H](NC(=O)[C@H](CCC(=O)O)NC(=O)[C@H](CCCCN)NC(=O)[C@H](CC(=O)O)NC(=O)[C@H](CCSC)NC(=O)[C@H](CC(C)C)NC(=O)[C@H](CO)NC(=O)[C@H](CO)NC(=O)[C@@H]2CSSC[C@H](N)C(=O)N[C@@H](CO)C(=O)N2)C(=O)N[C@@H](C(C)C)C(=O)N[C@@H](Cc2ccc(O)cc2)C(=O)N[C@@H](Cc2ccccc2)C(=O)N1)C(=O)N[C@H](C(=O)N[C@@H](Cc1c[nH]c2ccccc12)C(=O)O)[C@@H](C)CC`: the figures for the IC50 in assay [3] and in assay [4] were 5.9 nM and 0.093 nM, respectively.
As to `CC[C@H](C)[C@H](NC(=O)[C@H](CC1CCCCC1)NC(=O)[C@@H](NC(=O)[C@H](CC(C)C)NC(=O)[C@H](Cc1c[nH]cn1)NC(=O)[C@@H]1CSSC[C@H](N)C(=O)N[C@@H](CO)C(=O)N[C@H]2CSSC[C@H](NC(=O)[C@H](CCC(=O)O)NC(=O)[C@H](CCCCN)NC(=O)[C@H](CC(=O)O)NC(=O)[C@H](CCSC)NC(=O)[C@H](CC(C)C)NC(=O)[C@H](CO)NC(=O)[C@H](CO)NC2=O)C(=O)N[C@@H](C(C)C)C(=O)N[C@@H](Cc2ccc(O)cc2)C(=O)N[C@@H](Cc2ccccc2)C(=O)N1)[C@@H](C)O)C(=O)N[C@@H](Cc1c[nH]c2ccccc12)C(=O)O` [listing 2 of 2 here], in assay [1], the “[Ca2+] increase” value is listed as 10.
`CC[C@H](C)[C@H](NC(=O)[C@H](CC(C)(C)C)NC(=O)[C@@H](NC(=O)[C@H](CC(C)C)NC(=O)[C@H](Cc1c[nH]cn1)NC(=O)[C@@H]1CSSC[C@H](N)C(=O)N[C@@H](CO)C(=O)N[C@H]2CSSC[C@H](NC(=O)[C@H](CCC(=O)O)NC(=O)[C@H](CCCCN)NC(=O)[C@H](CC(=O)O)NC(=O)[C@H](CCSC)NC(=O)[C@H](CC(C)C)NC(=O)[C@H](CO)NC(=O)[C@H](CO)NC2=O)C(=O)N[C@@H](C(C)C)C(=O)N[C@@H](Cc2ccc(O)cc2)C(=O)N[C@@H](Cc2ccccc2)C(=O)N1)[C@@H](C)O)C(=O)N[C@@H](Cc1c[nH]c2ccccc12)C(=O)O`: the “[Ca2+] increase” value in assay [1] amounted to 0.
